Calb biofilm kill = clotrimazole potentiators killing C. albicans biofilm, primary screen, 4-compound mixtures; C. albicans biofilm persisters + clotrimazole, fluorescence viability; primary screen in compound mixtures of four per well; inhibition, % at 7.6 µM; 120,000 compounds, 0.02% hits;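 active = inhibition above 30.3% in the primary screen of four-compound pools, then above 30% when the compound was retested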;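 also: compounds exposed to preformed 24 h biofilms for 48 h; 0% = untreated biofilm control and 100% = clotrimazole plus chlorhexidine kill blank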
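System: C. albicans CAF4-2 wild-type biofilms; Medium: RPMI/MOPS medium, pH 7.0; Reagent: Clotrimazole, 50 µg/mL; Times: biofilm formation 24 h, compound exposure 48 h, 37 °C; Detection: 2-h Alamar Blue fluorescence, 535/590 nm excitation/emission; Evaluation: percent inhibition of biofilm viability.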
WT yeast gro inh = growth inhibition of WT strain, primary screen, mitochondrial fusion inhibitor project, WT and mutant strains, chemical genetic; 190,000 compounds, 2.1% hits; mitochondrial fusion phenotypic screen; inhibition, % at 10 µM; in the data active = inhibition above about 58%; tested in S. cerevisiae
p47phox inh = p47phox/p22phox peptide binding inhibitors, primary screen, biochemical, uHTS, NADPH oxidase regulatory subunit | Neutrophil cytosol factor 1 (Homo sapiens), P14598 | 220,000 compounds, 0.53% hits | fluorescence polarization, 2 h | inhibition, % at 24.7 µM;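 active = inhibition above about 30%, limit read from the data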;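 also: 0% = p47phox with labelled peptide and 100% = labelled peptide alone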
Target sequence (P14598 whole entry, looked up): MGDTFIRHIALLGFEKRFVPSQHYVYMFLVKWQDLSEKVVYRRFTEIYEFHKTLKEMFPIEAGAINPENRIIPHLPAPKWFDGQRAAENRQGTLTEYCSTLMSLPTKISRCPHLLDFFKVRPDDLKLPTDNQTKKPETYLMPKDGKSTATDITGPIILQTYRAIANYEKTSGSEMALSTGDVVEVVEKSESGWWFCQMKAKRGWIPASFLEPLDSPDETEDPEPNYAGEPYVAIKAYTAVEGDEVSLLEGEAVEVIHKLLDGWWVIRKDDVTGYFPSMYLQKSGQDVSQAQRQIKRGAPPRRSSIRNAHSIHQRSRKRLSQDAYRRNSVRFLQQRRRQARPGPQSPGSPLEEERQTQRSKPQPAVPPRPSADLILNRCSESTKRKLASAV
Hck Nef HTS = inhibitors of Nef-activated human Hck kinase, primary screen, biochemical, Z-Lyte FRET, 384-well, Hck-YEEI; Tyrosine-protein kinase HCK (Homo sapiens), P08631; Recombinant Hck-YEEI plus Nef, Z-Lyte FRET kinase assay; inhibition, % at 20 µM; 220,000 compounds, 0.68% hits; AID 463187, 2010;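 active = Hck-Nef kinase inhibition above about 50%, limit read from the data; inactive = inhibition below that limit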;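 also: 0% = DMSO with Hck plus Nef and 100% = Hck alone without Nef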
Arbovirus anti = antivirals against arbovirus infection, primary screen, cell-based, full library, 10K replicate subset | arbovirus infection cell-based antiviral screen | inhibition, % at 10 µM | 200,000 compounds, 0.37% hits | AID 1251, 2008; in the data active = inhibition above about 30%
RAM inhibit = inhibitors of the yeast RAM network, primary screen, dse1pr::URA3 reporter, 5-FOA selection | S. cerevisiae dse1pr::URA3 reporter, 5-FOA growth OD615, 2 d; analog-sensitive cbk1-as2 kinase mutant strain | inhibition, % at 50 µM | 190,000 compounds, 1.8% hits;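 active = inhibition above a set limit, 3 SD over mean compound inhibition, cut at about 8.4% in these data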;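 also: 0% = DMSO-only wells with no growth and 100% = 10 µM 1-NA-PP1 full growth; inhibition rescues growth on 5-FOA so higher OD means more RAM inhibition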
Starred values were filed as active, the others as inactive; . = not tested or not shown. A selection: hits, their analogues and other compounds. The true share with any hit is near 4.6%.

SMILES | Calb biofilm kill | WT yeast gro inh | p47phox inh | Hck Nef HTS | Arbovirus anti | RAM inhibit
CN1N=C(C(=O)N2CCc3c([nH]c4ccccc34)C2c2c(F)cccc2Cl)CCC1=O (stereo not given) | 21.8 | 13.2 | -4.7 | 21.3 | 5.9 | 3.5
CC(C)(C)C(=O)Nc1ccc(Sc2ccc([N+](=O)[O-])cc2)cc1 | 13.2 | 28.3 | 2.7 | -2.9 | 2.8 | 3.8
S=C(NCCCN1CCOCC1)NC1CC1 | 16.6 | -7.2 | -15.9 | 0.8 | 4.7 | 0.3
c1ccc2c(c1)oc1c(N3CCOCC3)ncnc12 | . | 51.7 | -6.6 | 1.4 | 8.8 | 0.3
COc1ccc(N=c2oc3cc(O)ccc3cc2C(=O)NCC2CCCO2)cc1 (stereo not given) | . | 15.7 | -29.4 | 44.6 | -12.2 | 3.6
O=C(c1cnn(-c2nc3ccccc3s2)c1)c1ccccc1O | . | 0.8 | -7.1 | -0.2 | -4.5 | 4.4
CCOC(=O)C1CCN(C(=O)c2cc3c(=O)n4ccccc4nc3n2C)CC1 | 17.6 | 0.2 | -2.4 | 13.3 | 0.2 | -0.9
Cc1cc(O)c(NC(=S)NC(=O)c2ccc(-c3ccc(Cl)cc3)o2)cc1C | . | 76.9* | -13.2 | 0.9 | -43.8 | 3.6
C=CCn1c(SCC(=O)Nc2cccnc2Cl)nnc1-c1ccccc1F | 14.1 | -1.8 | -2.3 | 1.8 | -2.1 | 2.0
N#Cc1c(NC(NC(=O)c2ccco2)C(=O)c2ccccc2)sc2c1CCCC2 (stereo not given) | . | 61.6* | -17.6 | 1.5 | -7.8 | 3.5
O=C(Cn1c2c(c(-c3ccccc3)cc1=O)CCCC2)N1CCCCCC1 | 17.0 | 54.1 | -12.0 | -1.3 | -25.4 | -1.1
O=C(O)Cc1nn(Cc2ccc(Cl)cc2)c(=O)c2ccccc12 | 11.8 | 5.6 | 1.2 | 4.7 | 4.7 | 0.5
CC(C)N1CCN(C2CSCCSC2)CC1CCO (stereo not given) | 20.9 | . | -6.8 | -15.1 | . | .
CNC(=S)N(Cc1ccc(OC)cc1)C1CC(=O)N(c2ccc(C(=O)OC)cc2)C1=O (stereo not given) | 12.3 | -12.5 | 1.4 | 2.5 | -8.2 | 0.9
CCN1C(=O)c2cccc3c(NS(=O)(=O)c4ccc(NC(C)=O)cc4)ccc1c23 | . | -8.0 | 0.4 | 0.1 | -3.4 | 3.5
Cc1cc(C)cc(NC(=O)CSc2nnc(-c3ccccc3Br)o2)c1 | . | 2.8 | -5.2 | 2.7 | -7.5 | 10.8*
O=C(NC1CCCCC1)c1ccc(Cn2cc(Cl)cn2)cc1 | . | 7.6 | -12.6 | -1.9 | -9.9 | 2.3
COc1ccc(-c2csc(/C(C#N)=C\c3ccc(O)c([N+](=O)[O-])c3)n2)cc1OC | 5.2 | . | -16.3 | 14.7 | . | .
CC1=C/C(=N\Nc2ccccc2[N+](=O)[O-])CC(C)(C)C1 | 15.8 | 63.9* | -1.2 | -1.4 | -6.0 | 5.8
CCN(CC)CCN(C(=O)c1c(F)cccc1F)c1nc2cc(C)cc(C)c2s1 | 8.3 | 59.4* | -6.6 | -4.1 | -0.6 | -0.4
O=C(CCCOc1ccc(Cl)cc1Cl)N1CCCc2ccccc21 | . | 74.8* | -6.8 | 7.6 | -5.5 | 0.6
COc1ccc(CN(Cc2cccn2C)C(=O)c2cc3cc(OC)ccc3[nH]2)cc1 | 23.9 | . | -21.5 | 27.3 | . | .
O=C(NC(=S)NCc1ccccc1)c1ccccc1F | . | 5.5 | -7.4 | 1.7 | 2.7 | 0.6
COc1ccc(NC(=O)CN2CCC(n3c(C)nc4cc(F)ccc43)CC2)c(OC)c1 | . | 9.9 | -11.5 | 1.5 | 7.2 | 1.2
C/C=C/c1ccc(OCCCCOc2ccc(OC)cc2)c(OC)c1 | 20.5 | -10.7 | -18.2 | 1.0 | 1.3 | 10.2*
SMILES | Calb biofilm kill | WT yeast gro inh | p47phox inh | Hck Nef HTS | Arbovirus anti | RAM inhibit
Cc1cccc(C2(c3cccc(C)c3)CC2C(=O)Nc2ccc([N+](=O)[O-])cc2O)c1 (stereo not given) | 16.4 | 92.4* | -23.7 | 3.3 | -44.1 | 5.3
Cc1ccccc1NC(=S)N(Cc1ccco1)C(C)c1cccs1 (stereo not given) | 15.7 | 31.8 | -10.2 | -31.4 | 1.2 | -0.4
Cc1ccc(-n2cc(CNCCCn3ccnc3C)c(-c3ccc(F)cc3)n2)cc1 | 12.4 | 43.3 | 5.9 | 3.4 | -25.4 | 1.1
CC1=NN(c2ccccc2)C(=O)/C1=C/C=C/c1ccc(N(C)C)cc1 | 5.8 | 54.4 | 44.1* | 17.3 | -16.7 | 4.2
Cc1cc(C(=O)CSc2nnc(Cc3ccccc3)o2)c(C)n1Cc1ccc2c(c1)OCO2 | . | 0.6 | -62.0 | 2.0 | -15.8 | 6.8
CC1CN(C(=O)c2ccn(C)n2)CC(C)O1 (stereo not given) | 6.0 | -4.7 | -10.6 | 8.2 | 7.8 | -0.1
CC(C)Cc1ccc(C(C)C(=O)OCC(=O)c2c[nH]c3ccccc23)cc1 (stereo not given) | . | 69.2* | -9.9 | 3.0 | -29.2 | 10.4*
C=CCn1c(C)cc(C(=O)CSc2nnc(Cc3ccccc3)o2)c1C | . | 11.2 | -8.1 | 1.2 | 1.2 | 9.8*
Nc1nc(NCc2ccco2)nc(Nc2ccccc2)c1[N+](=O)[O-] | 8.4 | . | 76.2* | 31.8 | . | .
CCOC(=O)c1cc(-c2ccccc2)sc1NC(=O)COC(=O)c1ccc(Cl)c(S(N)(=O)=O)c1 | -8.8 | 5.4 | -6.1 | 1.4 | -14.2 | 6.1
Cc1cccc2[nH]c(CN(C)C(=O)CC3C(=O)NCCN3CC(C)(C)C)nc12 (stereo not given) | 7.1 | -0.1 | -11.0 | -27.9 | 1.9 | 0.4
CCN1/C(=C\C(C)=O)Sc2ccc(OC)cc21 | . | -13.1 | -5.8 | 1.1 | 2.3 | 2.7
O=C(C[n+]1cccc(NC(=O)c2ccccc2)c1)c1ccc(NC(=O)c2ccccc2)cc1 | . | 8.0 | -20.1 | -2.8 | -11.7 | 11.3*
N#C/C(=N\Nc1ccccc1F)c1nc(-c2ccccc2)cs1 | 28.1 | 5.8 | -4.6 | 17.4 | -6.9 | 9.8*
COc1ccc(CC2(C)OC(c3ccc(Cl)cc3)=NN2C(C)=O)cc1 (stereo not given) | 7.8 | 55.7 | -20.6 | -3.4 | 0.4 | 3.0
O=C(CSc1nc(-c2ccc(F)cc2)cc(C(F)(F)F)n1)NCc1ccco1 | 8.6 | 13.1 | -7.1 | -1.3 | 7.7 | 2.9
COC(=O)C1=C(C)N(Cc2ccco2)C(=O)N[C@@H]1c1cccc(C(F)(F)F)c1 | 9.3 | -8.4 | 0.4 | -4.3 | 31.7* | 0.9
O=c1c2sccc2n(Cc2ccc(F)cc2)c(=O)n1-c1ccc(F)cc1 | 4.6 | -2.5 | -3.0 | 4.0 | -4.9 | 10.3*
O=C(Nc1ccc(Nc2ccncc2)cc1)c1ccc(Nc2ccnc3ccc([N+](=O)[O-])cc23)cc1 | 3.9 | . | 46.2* | -163.1 | . | .
CCOc1ccc(-c2nn(-c3ccccc3)cc2/C=C2\SC(=S)N(C3CCS(=O)(=O)C3)C2=O)cc1 (stereo not given) | . | 14.0 | -66.3 | 0.4 | 4.9 | 9.3*
Cc1onc(-c2ccccc2)c1C(=O)Nc1ccon1 | . | 4.1 | 36.5* | -1.9 | 3.1 | 0.7
